Results on 7 molecules are retold here after ChEMBL document CHEMBL1138498 (J Med Chem, 2009).

Data set [1] addresses T1, Substance-P receptor (Homo sapiens, UniProt P25103). As to the kind of experiment: Displacement of [3H]substance P from human recombinant NK1 receptor expressed in CHO cells. It counts as cell-based. (Displacement assays read how much labelled ligand stays bound in the presence of the test substance.)
The test system of data set [2] is Meriones unguiculatus. As to the kind of experiment: Inhibition of GR-73632-induced foot tapping in po dosed Mongolian gerbil assessed as duration of repetitive hind foot tapping administered 1 hr before GR-73632 challenge. The format is functional. The note with it: read-out: ID50 (the source's name). A digest of the protocol: (§1)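 Male Mongolian gerbils (45-70 g), at least seven per group, received vehicle or compound orally (10 mL/kg) at 1, 2, 4 or 8 h before icv GR73632 (3 pmol/5 µL). Foot tapping was then scored. Doses were compared by ANOVA with Dunnett's test.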

Data set [3] concerns Meriones unguiculatus. Put plainly: Inhibition of GR-73632-induced foot tapping in po dosed Mongolian gerbil assessed as duration of repetitive hind foot tapping administered 1 hr before GR-73632 challenge measured after 8 hrs. It counts as functional. The settings on record: read-out: ID50 (the source's name). An outline of the steps: as §1
A short description of data set [4]: Bioavailability in rat. The format is ADME, organism-based. The note with it: in vivo.
Data set [5] concerns Meriones unguiculatus. As to the kind of experiment: Inhibition of GR-73632-induced foot tapping in po dosed Mongolian gerbil assessed as duration of repetitive hind foot tapping administered 1 hr before GR-73632 challenge measured after 1 hr. It counts as functional. The settings on record: read-out: ID50 (the source's name). An outline of the steps: as §1
Data set [6] concerns the target T1, Substance-P receptor. The settings on record: CHO.
A short description of data set [7]: Half life in dog. The settings on record: in vivo. The format is ADME, organism-based, Canis lupus familiaris.
For data set [8], the system named is Meriones unguiculatus. As to the kind of experiment: Inhibition of GR-73632-induced foot tapping in po dosed Mongolian gerbil assessed as duration of repetitive hind foot tapping administered 1 hr before GR-73632 challenge measured after 2 hrs. The format is functional. The settings on record: read-out: ID50 (the source's name). An outline of the steps: as §1

Data set [9] deals with Meriones unguiculatus. Put plainly: Inhibition of GR-73632-induced foot tapping in po dosed Mongolian gerbil assessed as duration of repetitive hind foot tapping administered 1 hr before GR-73632 challenge measured after 4 hrs. It counts as functional. The settings on record: read-out: ID50 (the source's name). An outline of the steps:
as §1

Data set [10] has as its target T1, Substance-P receptor. The note with it: CHO. The source holds these as a separate data set.
Data set [11] in a line: Half life in rat. It counts as ADME, organism-based. The note with it: in vivo.
Data set [12] can be described thus: Plasma clearance in rat. The format is ADME, organism-based.
The nature of data set [13]: Ratio of drug level in brain to plasma in rat at 1 mg/kg, iv after 5 mins.
Data set [14] in a line: Plasma clearance in dog. It counts as ADME, organism-based, Canis lupus familiaris.
A short description of data set [15]: Bioavailability in dog. It counts as ADME, organism-based, Canis lupus familiaris. The settings on record: in vivo.

T1 sequence (P25103 whole entry): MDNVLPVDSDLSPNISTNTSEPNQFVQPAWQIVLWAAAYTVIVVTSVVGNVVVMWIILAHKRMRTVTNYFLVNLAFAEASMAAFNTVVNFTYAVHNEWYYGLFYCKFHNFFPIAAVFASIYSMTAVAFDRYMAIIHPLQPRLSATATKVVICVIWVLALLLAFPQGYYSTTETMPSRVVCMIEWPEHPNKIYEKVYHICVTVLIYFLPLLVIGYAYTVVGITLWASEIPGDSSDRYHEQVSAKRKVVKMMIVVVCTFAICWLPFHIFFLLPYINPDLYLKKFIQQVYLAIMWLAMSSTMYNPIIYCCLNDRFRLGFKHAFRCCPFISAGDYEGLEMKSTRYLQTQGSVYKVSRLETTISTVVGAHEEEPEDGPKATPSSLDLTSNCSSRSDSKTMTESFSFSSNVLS

Take `Cc1cc(F)ccc1C1CNCCN1C(=O)N(C)Cc1cc(C(F)(F)F)cc(C(F)(F)F)c1` (racemic): the inhibition constant Ki (in general, the equilibrium dissociation constant of an inhibitor or competing ligand from its target) at Substance-P receptor [1] is 1.29 nM.

Take `COc1ccc(-n2nnnc2C(F)(F)F)cc1CN[C@H]1CCCN[C@H]1c1ccccc1` [VOFOPITANT]: in the data set on Meriones unguiculatus [2], the ED50 is 0.6 mg/kg. Further, at Substance-P receptor [1], the inhibitory constant (Ki) was 0.0501 nM.

In the case of `Cc1cc(F)ccc1[C@@H]1CNCCN1C(=O)N(C)Cc1cc(C(F)(F)F)cc(C(F)(F)F)c1`, the ED50 in the data set on Meriones unguiculatus [2] is 5.6 mg/kg. The inhibitory constant (Ki) on Substance-P receptor [1] is 18.2 nM.

With `CC(=O)O.Cc1cc(F)ccc1[C@H]1CNCCN1C(=O)N(C)[C@@H](C)c1cc(C(F)(F)F)cc(C(F)(F)F)c1`, the ED50 in the data set with Meriones unguiculatus [2] was found to be 0.036 mg/kg.

`Cc1cc(F)ccc1[C@H]1CNCCN1C(=O)N(C)Cc1cc(C(F)(F)F)cc(C(F)(F)F)c1`: the ED50 with Meriones unguiculatus [2] came out at 0.2 mg/kg; with Meriones unguiculatus [3], 0.3 mg/kg.

For the molecule `Cc1cc(F)ccc1[C@H]1CNCCN1C(=O)N(C)[C@H](C)c1cc(C(F)(F)F)cc(C(F)(F)F)c1` [VESTIPITANT], the bioavailability – broadly, the share of a dose that reaches the circulation, judged against a reference dose that is usually intravenous – in [4] is 44%; in data set [15] it was 71%. Also, the ED50 in the data set with Meriones unguiculatus [5] was found to be 0.014 mg/kg; in the data set with Meriones unguiculatus [8], 0.007 mg/kg; in the data set with Meriones unguiculatus [9], 0.002 mg/kg; with Meriones unguiculatus [2], 0.014 mg/kg; with Meriones unguiculatus [3], 0.027 mg/kg. Further, at Substance-P receptor [6], the pKb – broadly, −log10 of the Kb, conventionally taken in molar units – came out at 9.87. The half-life (usually the time in which the quantity being followed falls by half) was 11 h in [7] and 5 h in [11]. In addition, at Substance-P receptor [10], the T1/2 came to 0.995 h. Moreover, the clearance – broadly, the volume of plasma or blood freed of the substance per unit of time – in data set [12] worked out at 19 mL/min/kg; in data set [14], 15 mL/min/kg. Also, in [13], the Kp (usually the ratio of the level in a tissue or fluid to that in plasma or blood) at 5 min amounted to 1.3.

`Cc1cc(F)ccc1N1CCNCC1C(=O)N(C)Cc1cc(C(F)(F)F)cc(C(F)(F)F)c1` (centres undefined): the negative logarithm of the Kb (pKb) on Substance-P receptor [6] was found to be 8.56. In addition, the inhibition constant (Ki) at Substance-P receptor [1] was 8.71 nM.
